The source made the active and inactive calls. No cut-off for these calls is given here.
Key:
Coagulation factor X [1] = target: T1, Coagulation factor X (Homo sapiens, UniProt P00742); assay: Inhibition of human factor 10a using S-2222 chromogenic substrate assessed as hydrolysis at 1.36 uM by microplate reader
Outline: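 Purified human fXa with chromogenic substrate S-2222 and inhibitor in 0.05 M Tris-HCl pH 8.4 or 0.15 M NaCl; reaction started with enzyme. Hydrolysis read continuously at 405 nm, 37 °C. Percent inhibition at final inhibitor 1.36 µM, single run.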

Plasma [2] = assay: Anticoagulant activity in human plasma assessed as concentration required to double clotting time; format: functional
Outline: (§1)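 Citrated plasma (human or mouse) spun at 3000 rpm for 10 min and stored at −40 °C. Clotting times read on a coagulometer at 37 °C; PT with thromboplastin, compared with a distilled water control. CT2 (concentration doubling clotting time) taken from each concentration–response curve; three determinations, mean reported.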

Plasma [3] = assay: Anticoagulant activity in mouse plasma assessed as concentration required to prolong prothombin time; format: functional; outline: as §1
Coagulation factor X [4] = target: T1, Coagulation factor X; assay: Inhibition of human factor 10a using S-2222 chromogenic substrate assessed as hydrolysis by microplate reader
Mus musculus = assay: Anticoagulant activity in ICR mouse plasma assessed as prolongation of prothombin time at 100 mg/kg, po after 0.5 to 2 hrs relative to untreated control; format: functional
Outline: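 Male ICR mice (30–37 g) given compound dissolved or suspended in 0.5% methyl cellulose, 100 mg/kg by gastric tube. PT measured by coagulometer at 37 °C with thromboplastin; expressed as fold of vehicle-treated baseline; n = 3.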

Trypsin = Trypsin (Homo sapiens, UniProt P07477+P07478+P35030); assay: Inhibition of human Trypsin using S-2222 chromogenic substrate assessed as hydrolysis by microplate reader
Prothrombin = Prothrombin (Homo sapiens, UniProt P00734); assay: Inhibition of human Thrombin using S-2238 chromogenic substrate assessed as hydrolysis by microplate reader

T1 sequence (P00742 41-179 limits assumed): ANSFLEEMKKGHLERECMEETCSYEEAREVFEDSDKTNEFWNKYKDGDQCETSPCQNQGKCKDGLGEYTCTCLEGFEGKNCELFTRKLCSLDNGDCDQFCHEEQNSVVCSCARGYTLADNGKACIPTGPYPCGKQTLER
T1 sequence (P00742 235-488 limits assumed): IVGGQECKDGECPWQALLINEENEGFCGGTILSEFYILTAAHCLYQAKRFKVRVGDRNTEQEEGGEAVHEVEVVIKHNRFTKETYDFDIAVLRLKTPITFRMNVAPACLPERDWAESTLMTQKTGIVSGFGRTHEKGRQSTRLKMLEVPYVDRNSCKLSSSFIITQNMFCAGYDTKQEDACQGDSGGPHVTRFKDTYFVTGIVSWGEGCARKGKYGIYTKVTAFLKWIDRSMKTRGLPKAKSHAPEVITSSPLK

inhibition (Coagulation factor X [1]) | IC50 (Coagulation factor X [4]) [nM] | Compound | also measured
94% | – | Cc1ccc(NC(=O)c2ccccc2NC(=O)c2ccc(N3CCCN(C)CC3)cc2)cc1 | –
– | – | CS(=O)(=O)c1ccccc1-c1ccc(NC(=O)c2cc(C(F)(F)F)nn2-c2cccc(CN)c2)c(F)c1.Cl | Activity (Plasma [2]): 0.67 µM; Activity (Plasma [3]): 0.7 µM
73% | – | Cc1ccc(NC(=O)c2ccccc2NC(=O)c2ccc(N3CCCN(C)CC3)cc2)nc1 | –
– | 290 | Cc1ccc(NC(=O)c2cccc(O)c2NC(=O)c2ccc(N3CCCN(C)CC3)cc2)nc1.Cl | Ratio (Mus musculus): 2.13
100% | – | CN1CCCN(c2ccc(C(=O)Nc3ccccc3C(=O)Nc3ccc(Cl)cc3)cc2)CC1 | –
– | 3.6 | CN1CCCN(c2ccc(C(=O)Nc3ccc(Cl)cc3C(=O)Nc3ccc(Cl)cn3)cc2)CC1.Cl | Ratio (Mus musculus): 1.21
– | 150 | COc1ccc(NC(=O)c2cccc(O)c2NC(=O)c2ccc(N3CCCN(C)CC3)cc2)cc1.Cl | Ratio (Mus musculus): 1.97
39% | – | COc1ccc(NC(=O)c2ccccc2NC(=O)c2ccc(N3CCCN(C)CC3)cc2)cc1Cl | –
– | 220 | COc1ccc(NC(=O)c2cccc(O)c2NC(=O)c2ccc(N3CCCN(C)CC3)cc2)nc1.Cl | Ratio (Mus musculus): 2.03
– | 68 | COc1ccc(NC(=O)c2cc(Cl)cc(O)c2NC(=O)c2ccc(N3CCCN(C)CC3)cc2)cc1.Cl | Ratio (Mus musculus): 3.91
15% | – | CCc1ccc(NC(=O)c2ccccc2NC(=O)c2ccc(N3CCCN(C)CC3)cc2)cc1 | –
88% | – | Cc1cccc(NC(=O)c2ccccc2NC(=O)c2ccc(N3CCCN(C)CC3)cc2)c1 | –
9% | – | Cc1cccc(NC(=O)c2ccccc2NC(=O)c2ccc(N3CCCN(C)CC3)cc2)n1 | –
– | 1.5 | CN1CCCN(c2ccc(C(=O)Nc3c(O[C@@H]4O[C@H](C(=O)O)[C@@H](O)[C@H](O)[C@H]4O)cc(Cl)cc3C(=O)Nc3ccc(Cl)cn3)cc2)CC1 | Activity (Plasma [2]): 0.27 µM; Activity (Plasma [3]): 0.28 µM; IC50 (Trypsin): > 100000 nM; IC50 (Prothrombin): > 100000 nM
22% | – | CN1CCCN(c2ccc(C(=O)Nc3ccccc3C(=O)Nc3ccc(Oc4ccccc4)cc3)cc2)CC1 | –
76% | – | CN1CCCN(c2ccc(C(=O)Nc3ccccc3C(=O)Nc3cccc(Cl)c3)cc2)CC1 | –
– | 66 | COc1ccc(NC(=O)c2cccc(O[C@@H]3O[C@H](C(=O)O)[C@@H](O)[C@H](O)[C@H]3O)c2NC(=O)c2ccc(N3CCCN(C)CC3)cc2)cc1 | –
– | 6.9 | CN1CCCN(c2ccc(C(=O)Nc3c(O)cccc3C(=O)Nc3ccc(Cl)cc3)cc2)CC1.Cl | Ratio (Mus musculus): 2.67
– | 16 | CN1CCCN(c2ccc(C(=O)Nc3c(O)cccc3C(=O)Nc3ccc(Cl)cn3)cc2)CC1.Cl | Ratio (Mus musculus): 3.61

inhibition (Coagulation factor X [1]) | IC50 (Coagulation factor X [4]) [nM] | Compound | also measured
inactive | – | CN1CCCN(c2ccc(C(=O)Nc3ccccc3C(=O)Nc3ccc4ccccc4n3)cc2)CC1 | –
56% | – | Cc1ccnc(NC(=O)c2ccccc2NC(=O)c2ccc(N3CCCN(C)CC3)cc2)c1 | –
32% | – | CN1CCCN(c2ccc(C(=O)Nc3ccccc3C(=O)Nc3ccc(OC(F)(F)F)cc3)cc2)CC1 | –
11% | – | CN1CCCN(c2ccc(C(=O)Nc3ccccc3C(=O)Nc3ccccc3Cl)cc2)CC1 | –
24% | – | CN1CCCN(c2ccc(C(=O)Nc3ccccc3C(=O)Nc3ccc(N(C)C)cc3)cc2)CC1 | –
38% | – | CN1CCCN(c2ccc(C(=O)Nc3ccccc3C(=O)Nc3ccccn3)cc2)CC1 | –
40% | – | COc1cccc(NC(=O)c2ccccc2NC(=O)c2ccc(N3CCCN(C)CC3)cc2)c1 | –
inactive | – | COc1ccc(NC(=O)c2ccccc2NC(=O)c2ccc(N3CCCN(C)CC3)cc2)cc1OC | –
– | 8.7 | CN1CCCN(c2ccc(C(=O)Nc3c(O)cc(Cl)cc3C(=O)Nc3ccc(Cl)cn3)cc2)CC1.Cl | Ratio (Mus musculus): 7.8
– | 68 | Cc1ccc(NC(=O)c2cccc(O)c2NC(=O)c2ccc(N3CCCN(C)CC3)cc2)cc1.Cl | Ratio (Mus musculus): 2.11
7% | – | COc1ccc(NC(=O)c2ccccc2NC(=O)c2ccc(N3CCCN(C)CC3)cc2)cn1 | –
– | 61 | COc1ccc(NC(=O)c2ccc(C)c(O)c2NC(=O)c2ccc(N3CCCN(C)CC3)cc2)cc1.Cl | Ratio (Mus musculus): 0.95
inactive | – | Cc1cc(NC(=O)c2ccccc2NC(=O)c2ccc(N3CCCN(C)CC3)cc2)sn1 | –
inactive | – | Cc1cc(NC(=O)c2ccccc2NC(=O)c2ccc(N3CCCN(C)CC3)cc2)n[nH]1 | –
23% | – | CC(C)c1ccc(NC(=O)c2ccccc2NC(=O)c2ccc(N3CCCN(C)CC3)cc2)cc1 | –
16% | – | Cc1ccccc1NC(=O)c1ccccc1NC(=O)c1ccc(N2CCCN(C)CC2)cc1 | –
85% | – | COc1ccc(NC(=O)c2ccccc2NC(=O)c2ccc(N3CCCN(C)CC3)cc2)cc1.Cl | Ratio (Mus musculus): 1.02
inactive | – | CN1CCCN(c2ccc(C(=O)Nc3ccccc3C(=O)Nc3nc4ccccc4[nH]3)cc2)CC1 | –

From ChEMBL document CHEMBL3352298, “Identification of potent orally active factor Xa inhibitors based on conjugation strategy and application of predictable fragment recommender system” (Bioorg Med Chem, 2015)
